Measurements from ChEMBL document CHEMBL4354843, “Structure-Based Design of a Potent and Selective Covalent Inhibitor for SRC Kinase That Targets a P-Loop Cysteine” (J Med Chem, 2020).

Tests used:
[1] = target: Activin receptor type-1-like (Homo sapiens) (UniProt P37023); experiment: Binding affinity to wild-type human ACVRL1 (L164 to Q503 residues) expressed in bacterial expression system assessed as residual binding level at 1 uM by Kinomescan method relative to control
Summary of the method: (§1)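 Active-site-directed KinomeScan competition binding panel covering 468 kinases, compound tested at 1 μM. Each readout is the kinase signal remaining with compound, expressed as a percentage of the DMSO control. […]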

[2] = target: RAC-beta serine/threonine-protein kinase (Homo sapiens) (UniProt P31751); experiment: Binding affinity to wild-type human partial length AKT2 expressed in bacterial expression system assessed as residual binding level at 1 uM by Kinomescan method relative to control
Sequence of RAC-beta serine/threonine-protein kinase (Homo sapiens) (P31751 whole entry, the tested form may be a part): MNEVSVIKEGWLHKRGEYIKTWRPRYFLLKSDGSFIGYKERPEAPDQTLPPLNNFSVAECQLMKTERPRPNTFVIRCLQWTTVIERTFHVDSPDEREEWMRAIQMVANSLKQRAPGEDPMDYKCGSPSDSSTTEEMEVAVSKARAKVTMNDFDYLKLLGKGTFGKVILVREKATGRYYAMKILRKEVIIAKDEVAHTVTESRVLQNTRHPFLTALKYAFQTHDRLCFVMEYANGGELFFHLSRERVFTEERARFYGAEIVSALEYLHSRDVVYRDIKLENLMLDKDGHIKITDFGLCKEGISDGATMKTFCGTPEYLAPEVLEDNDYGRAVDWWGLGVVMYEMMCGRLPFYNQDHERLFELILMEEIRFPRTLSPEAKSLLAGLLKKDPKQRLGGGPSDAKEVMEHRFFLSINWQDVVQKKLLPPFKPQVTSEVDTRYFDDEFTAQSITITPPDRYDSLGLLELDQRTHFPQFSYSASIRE

[3] = target: Calcium/calmodulin-dependent protein kinase type II subunit alpha (Homo sapiens) (UniProt Q9UQM7); experiment: Binding affinity to wild-type human partial length CAMK2A (M1 to K328 residues) expressed in bacterial expression system assessed as residual binding level at 1 uM by Kinomescan method relative to control
[4] = target: Cyclin-dependent kinase 4 (Homo sapiens) (UniProt P11802); experiment: Binding affinity to wild-type human full length CDK4 (M1 to E303 residues) expressed in mammalian expression system assessed as residual binding level at 1 uM by Kinomescan method relative to control; summary of the method: as §1
[5] = target: Cyclin-dependent kinase-like 2 (Homo sapiens) (UniProt Q92772); experiment: Binding affinity to wild-type human partial length CDKL2 (M1 to D327 residues) expressed in bacterial expression system assessed as residual binding level at 1 uM by Kinomescan method relative to control
Sequence of Cyclin-dependent kinase-like 2 (Homo sapiens) (Q92772 whole entry, the tested form may be a part): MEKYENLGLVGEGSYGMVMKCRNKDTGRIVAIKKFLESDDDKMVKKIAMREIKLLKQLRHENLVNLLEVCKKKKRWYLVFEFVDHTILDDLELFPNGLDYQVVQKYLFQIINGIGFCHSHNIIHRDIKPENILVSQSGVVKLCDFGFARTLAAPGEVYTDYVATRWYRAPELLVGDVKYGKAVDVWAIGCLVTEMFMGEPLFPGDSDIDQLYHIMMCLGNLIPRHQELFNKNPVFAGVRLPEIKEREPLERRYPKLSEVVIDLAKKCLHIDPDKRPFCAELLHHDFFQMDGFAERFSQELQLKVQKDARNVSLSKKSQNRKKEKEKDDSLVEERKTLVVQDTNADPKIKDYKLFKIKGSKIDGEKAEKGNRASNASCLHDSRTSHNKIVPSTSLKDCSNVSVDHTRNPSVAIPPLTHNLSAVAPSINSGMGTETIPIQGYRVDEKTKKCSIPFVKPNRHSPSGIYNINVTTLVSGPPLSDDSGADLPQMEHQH

[6] = target: Serine/threonine-protein kinase Chk1 (Homo sapiens) (UniProt O14757); experiment: Binding affinity to wild-type human partial length CHEK1 (M1 to G289 residues) expressed in bacterial expression system assessed as residual binding level at 1 uM by Kinomescan method relative to control
[7] = target: Serine/threonine-protein kinase MRCK gamma (Homo sapiens) (UniProt Q6DT37); experiment: Binding affinity to wild-type human partial length DMPK2 (S46 to S408 residues) expressed in bacterial expression system assessed as residual binding level at 1 uM by Kinomescan method relative to control
Sequence of Serine/threonine-protein kinase MRCK gamma (Homo sapiens) (Q6DT37 whole entry, the tested form may be a part): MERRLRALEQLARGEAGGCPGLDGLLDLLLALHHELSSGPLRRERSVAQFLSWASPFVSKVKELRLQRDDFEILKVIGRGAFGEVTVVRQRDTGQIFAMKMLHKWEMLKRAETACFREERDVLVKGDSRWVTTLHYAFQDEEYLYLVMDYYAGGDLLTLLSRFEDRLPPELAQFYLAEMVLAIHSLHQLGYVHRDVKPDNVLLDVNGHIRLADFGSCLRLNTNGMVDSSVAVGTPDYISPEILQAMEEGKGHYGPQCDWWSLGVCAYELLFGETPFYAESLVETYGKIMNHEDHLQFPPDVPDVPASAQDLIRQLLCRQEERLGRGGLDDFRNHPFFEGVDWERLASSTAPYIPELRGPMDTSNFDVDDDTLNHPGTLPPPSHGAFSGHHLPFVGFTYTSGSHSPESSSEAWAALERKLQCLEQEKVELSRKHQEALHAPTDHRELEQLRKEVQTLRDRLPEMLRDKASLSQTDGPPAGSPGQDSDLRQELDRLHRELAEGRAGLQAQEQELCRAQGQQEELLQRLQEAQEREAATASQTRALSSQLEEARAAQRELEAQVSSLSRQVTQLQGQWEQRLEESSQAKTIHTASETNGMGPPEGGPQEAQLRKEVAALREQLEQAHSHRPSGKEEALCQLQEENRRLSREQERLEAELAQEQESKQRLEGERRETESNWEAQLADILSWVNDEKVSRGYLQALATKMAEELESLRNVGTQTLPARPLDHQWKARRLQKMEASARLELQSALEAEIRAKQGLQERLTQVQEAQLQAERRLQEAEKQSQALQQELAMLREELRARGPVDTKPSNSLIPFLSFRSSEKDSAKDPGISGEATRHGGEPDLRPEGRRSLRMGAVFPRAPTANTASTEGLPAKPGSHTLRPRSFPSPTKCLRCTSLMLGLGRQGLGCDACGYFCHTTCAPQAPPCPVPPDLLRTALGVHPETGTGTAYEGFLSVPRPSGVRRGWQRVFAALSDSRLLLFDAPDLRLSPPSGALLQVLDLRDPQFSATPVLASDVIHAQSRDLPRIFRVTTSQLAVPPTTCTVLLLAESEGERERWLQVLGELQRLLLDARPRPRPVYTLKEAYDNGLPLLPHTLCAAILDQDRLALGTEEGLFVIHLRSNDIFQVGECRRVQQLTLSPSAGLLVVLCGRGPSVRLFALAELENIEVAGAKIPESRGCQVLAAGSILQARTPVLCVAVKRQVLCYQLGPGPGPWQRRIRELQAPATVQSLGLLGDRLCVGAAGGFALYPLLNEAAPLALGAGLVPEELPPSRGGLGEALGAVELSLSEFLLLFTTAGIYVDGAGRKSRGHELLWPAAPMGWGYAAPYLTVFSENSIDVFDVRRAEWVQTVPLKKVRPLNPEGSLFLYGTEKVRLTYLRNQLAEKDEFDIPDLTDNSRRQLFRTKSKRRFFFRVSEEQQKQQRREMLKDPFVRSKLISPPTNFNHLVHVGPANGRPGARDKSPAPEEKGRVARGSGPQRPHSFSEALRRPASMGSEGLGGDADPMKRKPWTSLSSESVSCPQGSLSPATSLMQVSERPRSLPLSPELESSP

[8] = target: Ephrin type-A receptor 7 (Homo sapiens) (UniProt Q15375); experiment: Binding affinity to wild-type human partial length EPHA7 (Y608 to S912 residues) expressed in bacterial expression system assessed as residual binding level at 1 uM by Kinomescan method relative to control
[9] = tested on: Receptor-type tyrosine-protein kinase FLT3 (Homo sapiens), P36888 [UNDEFINED MUTATION]; experiment: Binding affinity to human partial length FLT3 ITD/D835V double mutant expressed in bacterial expression system assessed as residual binding level at 1 uM by Kinomescan method relative to control
Summary of the method: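 KinomeScan active site-directed competition binding panel (468 kinases), compound tested at 1 μM. Result expressed as remaining kinase signal versus DMSO control (percent of control).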

[10] = target: Inhibitor of nuclear factor kappa-B kinase subunit beta (Homo sapiens) (UniProt O14920); experiment: Binding affinity to wild-type human full length IKK-beta (M1 to S756 residues) expressed in mammalian expression system assessed as residual binding level at 1 uM by Kinomescan method relative to control; summary of the method: as §1
[11] = target: Mitogen-activated protein kinase kinase kinase 2 (Homo sapiens) (UniProt Q9Y2U5); experiment: Binding affinity to wild-type human partial length MAP3K2 (S315 to H619 residues) expressed in mammalian expression system assessed as residual binding level at 1 uM by Kinomescan method relative to control
Summary of the method: (§2)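 Active-site-directed competition binding panel of 468 kinases (KinomeScan), compound at 1 μM. The read-out is kinase remaining bound, given as a percentage of the DMSO control. […]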

[12] = target: Microtubule-associated serine/threonine-protein kinase 1 (Homo sapiens) (UniProt Q9Y2H9); experiment: Binding affinity to wild-type human partial length MAST1 (S346 to V730 residues) expressed in mammalian expression system assessed as residual binding level at 1 uM by Kinomescan method relative to control; summary of the method: as §2
Sequence of Microtubule-associated serine/threonine-protein kinase 1 (Homo sapiens) (Q9Y2H9 whole entry, looked up, the tested form may be a part): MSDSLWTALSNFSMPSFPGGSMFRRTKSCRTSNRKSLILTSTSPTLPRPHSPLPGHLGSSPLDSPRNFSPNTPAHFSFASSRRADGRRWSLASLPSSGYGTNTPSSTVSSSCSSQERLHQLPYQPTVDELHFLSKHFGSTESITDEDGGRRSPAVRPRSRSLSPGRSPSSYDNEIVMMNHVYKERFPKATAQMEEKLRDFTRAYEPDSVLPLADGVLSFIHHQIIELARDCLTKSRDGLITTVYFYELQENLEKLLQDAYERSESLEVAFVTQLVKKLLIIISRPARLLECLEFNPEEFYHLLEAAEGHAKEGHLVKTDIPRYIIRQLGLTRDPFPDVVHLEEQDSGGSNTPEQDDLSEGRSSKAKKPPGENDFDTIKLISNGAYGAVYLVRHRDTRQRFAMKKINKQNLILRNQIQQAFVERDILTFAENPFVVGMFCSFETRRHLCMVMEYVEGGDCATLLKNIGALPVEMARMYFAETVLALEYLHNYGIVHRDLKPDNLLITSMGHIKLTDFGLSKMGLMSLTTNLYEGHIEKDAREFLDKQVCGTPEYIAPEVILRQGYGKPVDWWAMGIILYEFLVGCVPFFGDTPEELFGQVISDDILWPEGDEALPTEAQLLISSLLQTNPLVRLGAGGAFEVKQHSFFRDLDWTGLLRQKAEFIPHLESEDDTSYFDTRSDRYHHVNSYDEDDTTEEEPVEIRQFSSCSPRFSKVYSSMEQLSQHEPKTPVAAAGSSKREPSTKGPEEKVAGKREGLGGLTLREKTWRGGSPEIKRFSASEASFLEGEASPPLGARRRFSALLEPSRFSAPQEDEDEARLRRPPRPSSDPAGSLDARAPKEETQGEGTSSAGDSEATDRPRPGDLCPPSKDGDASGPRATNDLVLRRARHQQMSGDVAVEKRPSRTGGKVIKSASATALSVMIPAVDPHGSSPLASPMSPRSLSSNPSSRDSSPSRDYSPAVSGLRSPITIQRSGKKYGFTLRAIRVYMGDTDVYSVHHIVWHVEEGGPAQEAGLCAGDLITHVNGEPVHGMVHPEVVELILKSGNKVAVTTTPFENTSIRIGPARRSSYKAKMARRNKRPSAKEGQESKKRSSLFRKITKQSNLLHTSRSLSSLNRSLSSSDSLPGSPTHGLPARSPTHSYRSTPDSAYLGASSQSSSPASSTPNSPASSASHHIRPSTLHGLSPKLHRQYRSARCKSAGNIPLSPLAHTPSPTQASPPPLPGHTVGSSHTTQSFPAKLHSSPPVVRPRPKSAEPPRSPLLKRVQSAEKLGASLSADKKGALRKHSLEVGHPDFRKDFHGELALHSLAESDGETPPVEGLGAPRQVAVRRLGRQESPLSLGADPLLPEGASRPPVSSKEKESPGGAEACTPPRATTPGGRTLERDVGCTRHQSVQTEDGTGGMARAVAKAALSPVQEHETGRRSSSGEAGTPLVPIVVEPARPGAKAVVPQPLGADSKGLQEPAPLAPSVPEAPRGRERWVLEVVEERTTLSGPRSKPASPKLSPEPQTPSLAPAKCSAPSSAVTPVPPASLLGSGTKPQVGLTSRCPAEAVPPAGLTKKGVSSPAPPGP

[13] = target: Dual specificity mitogen-activated protein kinase kinase 1 (Homo sapiens) (UniProt Q02750); experiment: Binding affinity to wild-type human full length MEK1 (M1 to V393 residues) expressed in mammalian expression system assessed as residual binding level at 1 uM by Kinomescan method relative to control
Summary of the method: (§3)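 KinomeScan, an active site-directed competition binding panel of 468 kinases. The test compound was at 1 μM. The readout is remaining kinase binding as a percentage of the DMSO control. Scores above 35% were treated as weak binding and not listed.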

[14] = target: Mitogen-activated protein kinase kinase kinase 10 (Homo sapiens) (UniProt Q02779); experiment: Binding affinity to wild-type human partial length MLK2 (V52 to W380 residues) expressed in bacterial expression system assessed as residual binding level at 1 uM by Kinomescan method relative to control
Sequence of Mitogen-activated protein kinase kinase kinase 10 (Homo sapiens) (Q02779 whole entry, looked up, the tested form may be a part): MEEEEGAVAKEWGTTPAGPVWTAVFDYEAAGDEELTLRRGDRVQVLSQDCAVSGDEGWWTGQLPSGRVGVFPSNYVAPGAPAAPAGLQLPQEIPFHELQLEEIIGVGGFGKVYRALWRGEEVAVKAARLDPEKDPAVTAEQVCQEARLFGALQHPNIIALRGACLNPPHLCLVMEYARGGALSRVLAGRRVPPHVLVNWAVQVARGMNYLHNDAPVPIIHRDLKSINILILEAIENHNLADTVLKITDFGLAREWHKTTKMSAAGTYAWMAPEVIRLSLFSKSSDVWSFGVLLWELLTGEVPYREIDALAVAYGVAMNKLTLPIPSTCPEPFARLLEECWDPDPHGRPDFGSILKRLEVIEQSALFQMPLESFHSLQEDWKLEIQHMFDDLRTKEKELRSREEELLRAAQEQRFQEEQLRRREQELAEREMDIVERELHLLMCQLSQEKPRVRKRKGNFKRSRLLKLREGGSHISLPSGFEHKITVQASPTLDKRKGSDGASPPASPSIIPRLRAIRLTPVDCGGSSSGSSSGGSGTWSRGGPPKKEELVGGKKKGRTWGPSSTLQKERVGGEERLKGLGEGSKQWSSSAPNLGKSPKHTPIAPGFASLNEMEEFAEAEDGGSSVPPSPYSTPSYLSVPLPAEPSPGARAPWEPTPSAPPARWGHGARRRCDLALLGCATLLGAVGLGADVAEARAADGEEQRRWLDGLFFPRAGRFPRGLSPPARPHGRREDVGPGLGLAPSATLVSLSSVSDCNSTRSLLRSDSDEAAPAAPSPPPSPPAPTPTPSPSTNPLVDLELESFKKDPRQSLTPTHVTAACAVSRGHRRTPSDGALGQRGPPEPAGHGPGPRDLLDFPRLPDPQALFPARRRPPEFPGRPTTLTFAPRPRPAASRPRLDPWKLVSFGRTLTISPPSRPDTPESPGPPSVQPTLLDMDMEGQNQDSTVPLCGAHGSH

[15] = target: Myosin light chain kinase 2, skeletal/cardiac muscle (Homo sapiens) (UniProt Q9H1R3); experiment: Binding affinity to wild-type human partial length MYLK2 (D258 to K570 residues) expressed in bacterial expression system assessed as residual binding level at 1 uM by Kinomescan method relative to control
[16] = target: Mitogen-activated protein kinase 11 (Homo sapiens) (UniProt Q15759); experiment: Binding affinity to wild-type human full length p38-beta (M1 to Q364 residues) expressed in bacterial expression system assessed as residual binding level at 1 uM by Kinomescan method relative to control; summary of the method: as §3
[17] = target: Phosphatidylinositol 3-kinase C2 domain-containing subunit gamma (Homo sapiens) (UniProt O75747); experiment: Binding affinity to wild-type human partial length PIK3C2G (M1 to I1446 residues) expressed in mammalian expression system assessed as residual binding level at 1 uM by Kinomescan method relative to control
[18] = target: Serine/threonine-protein kinase D2 (Homo sapiens) (UniProt Q9BZL6); experiment: Binding affinity to wild-type human partial length PRKD2 (A519 to E838 residues) expressed in bacterial expression system assessed as residual binding level at 1 uM by Kinomescan method relative to control; summary of the method: as §2
[19] = target: cAMP-dependent protein kinase catalytic subunit PRKX (Homo sapiens) (UniProt P51817); experiment: Binding affinity to wild-type human partial length PRKX (M1 to F358 residues) expressed in bacterial expression system assessed as residual binding level at 1 uM by Kinomescan method relative to control
[20] = target: SRSF protein kinase 3 (Homo sapiens) (UniProt Q9UPE1); experiment: Binding affinity to wild-type human partial length SRPK3 (P41 to P567 residues) expressed in bacterial expression system assessed as residual binding level at 1 uM by Kinomescan method relative to control
[21] = target: TGF-beta receptor type-1 (Homo sapiens) (UniProt P36897); experiment: Binding affinity to wild-type human partial length TGFBR1 (D179 to M503 residues) expressed in bacterial expression system assessed as residual binding level at 1 uM by Kinomescan method relative to control
[22] = target: Serine/threonine-protein kinase 25 (Homo sapiens) (UniProt O00506); experiment: Binding affinity to wild-type human partial length YSK1 (V14 to H295 residues) expressed in bacterial expression system assessed as residual binding level at 1 uM by Kinomescan method relative to control

Structure (SMILES): C=CC(=O)Nc1ccccc1Nc1nc(Nc2ccc(N3CCN(C)CC3)cc2)ncc1C(=O)Nc1c(C)cccc1Cl
- Activity [1]: 100%
- Activity [2]: 100%
- Activity [3]: 100%
- Activity [4]: 97%
- Activity [5]: 100%
- Activity [6]: 100%
- Activity [7]: 100%
- Activity [8]: 100%
- Activity [9]: 89%
- Activity [10]: 100%
- Activity [11]: 94%
- Activity [12]: 82%
- Activity [13]: 93%
- Activity [14]: 100%
- Activity [15]: 100%
- Activity [16]: 98%
- Activity [17]: 100%
- Activity [18]: 99%
- Activity [19]: 100%
- Activity [20]: 100%
- Activity [21]: 100%
- Activity [22]: 100%
